Reference: ChEMBL document CHEMBL1144257, “5-Chloroindoloyl glycine amide inhibitors of glycogen phosphorylase: synthesis, in vitro, in vivo, and X-ray crystallographic characterization” (Bioorg Med Chem Lett, 2005)
pIC50: −log10 of the molar value.

Tests used:
SK-HEP1 = test: Inhibitory concentration against human SK-Hep-1 cells (hepatoma cell line); type: functional, cell-based
Method in brief: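 SK-HEP-1 cells carrying pre-labeled ¹⁴C-glycogen, with phosphorylase activated by forskolin. Glycogenolysis is the ¹⁴C-glycogen (dpm) difference between basal and forskolin-treated cells. Inhibition is expressed as percent of forskolin-induced glycogenolysis in DMSO controls. IC50 from a 6-point curve (0.1–30μM), triplicate points, mean of ≥2 independent experiments where repeated.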

[1] = biological target: T1, Glycogen phosphorylase, liver form (Homo sapiens, UniProt P06737); test: (§1) Inhibitory concentration against glycogen phosphorylase
T1 sequence (P06737 whole entry): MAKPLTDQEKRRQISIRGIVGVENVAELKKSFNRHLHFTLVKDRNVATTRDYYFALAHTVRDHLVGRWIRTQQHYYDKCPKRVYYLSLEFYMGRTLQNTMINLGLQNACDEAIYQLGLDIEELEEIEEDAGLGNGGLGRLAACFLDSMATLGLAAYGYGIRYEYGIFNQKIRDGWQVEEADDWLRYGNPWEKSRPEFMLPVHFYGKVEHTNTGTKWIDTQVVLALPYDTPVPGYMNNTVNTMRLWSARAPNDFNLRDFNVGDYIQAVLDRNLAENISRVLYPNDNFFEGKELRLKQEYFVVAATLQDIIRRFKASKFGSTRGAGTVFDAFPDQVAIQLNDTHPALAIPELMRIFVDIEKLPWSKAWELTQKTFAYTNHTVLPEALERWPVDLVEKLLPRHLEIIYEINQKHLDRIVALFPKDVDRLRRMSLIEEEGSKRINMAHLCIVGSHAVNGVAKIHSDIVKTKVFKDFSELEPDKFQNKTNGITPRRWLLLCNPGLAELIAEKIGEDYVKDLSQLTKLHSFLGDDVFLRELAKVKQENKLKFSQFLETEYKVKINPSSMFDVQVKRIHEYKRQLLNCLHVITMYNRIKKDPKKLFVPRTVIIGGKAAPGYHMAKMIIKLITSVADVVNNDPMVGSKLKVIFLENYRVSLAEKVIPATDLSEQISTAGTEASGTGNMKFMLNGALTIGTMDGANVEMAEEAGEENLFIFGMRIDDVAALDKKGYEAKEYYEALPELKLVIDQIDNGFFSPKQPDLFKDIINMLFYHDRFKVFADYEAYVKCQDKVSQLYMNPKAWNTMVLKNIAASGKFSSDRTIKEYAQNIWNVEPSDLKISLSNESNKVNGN

Mus musculus [2] = test: In-vivo minimum effective dose (MED) for reduction of plasma glucose in mouse after 3 hours; type: functional; settings: read-out: MED
Method in brief: (§2)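 Fed diabetic ob/ob mice, oral dosing in neat PEG400, starting at […] and then at successively lower doses. Plasma glucose measured 3h post-dose. Lowering is expressed as percent decrease versus vehicle-treated controls within the same experiment, with significance by unpaired t-test on group mean glucose. MED is the lowest dose giving reduction.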

Mus musculus [3] = species on record: Mus musculus; test: Percentage of glucose lowering after 3h at minimum effective dose in mouse; type: functional; method in brief: as §2
[4] = biological target: T1, Glycogen phosphorylase, liver form; test: as §1; remark: listed apart in the source
Method in brief: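 Recombinant human liver GPa (50ng), run in the glycogen-synthesis direction at 22°C. Compounds added in 14% DMSO before enzyme. Released phosphate read at 620nm with malachite green/molybdate in HCl after 20min. IC50 from triplicate dose-response curves, mean of ≥3 determinations (≥2 if >500 nM).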

Row | SMILES | pIC50 (SK-HEP1) | pIC50 [1] | minimal effective dose (Mus musculus [2]) [mg/kg] | Activity (Mus musculus [3]) [%] | pIC50 [4]
1 | O=C(NCC(=O)N(CCOCCO)C1CCCC1)c1cc2cc(Cl)ccc2[nH]1 | 5.42 | 6.64 | > 10 | – | –
2 | O=C(NCC(=O)N(CCO)C1CCOCC1)c1cc2cc(Cl)ccc2[nH]1 | 5.85 | 6.60 | 5 | 27 | –
3 | O=C(NCC(=O)N(CCO)C1CCCC1)c1cc2cc(Cl)ccc2[nH]1 | 6.85 | 7.24 | 5 | 25 | –
4 | O=C(NCC(=O)N(CCO)C1CCC1)c1cc2cc(Cl)ccc2[nH]1 | 5.70 | 6.89 | 25 | 30 | –
5 | O=C(NCC(=O)N(CCO)c1ccccc1)c1cc2cc(Cl)ccc2[nH]1 | 6.57 | 6.92 | > 10 | – | –
6 | CN(C)C(=O)[C@H](O)[C@H](Cc1ccccc1)NC(=O)c1cc2cc(Cl)ccc2[nH]1 | 5.82 | – | 25 | 32 | –
7 | CN(C(=O)CNC(=O)c1cc2cc(Cl)ccc2[nH]1)C1CCCC1 | 5.77 | 7.26 | 10 | 36 | –
8 | O=C(NCC(=O)N(CCOc1ccccc1)C1CCCC1)c1cc2cc(Cl)ccc2[nH]1 | – | – | – | – | 5.85
9 | CCCCN(CCO)C(=O)CNC(=O)c1cc2cc(Cl)ccc2[nH]1 | 6.00 | 6.92 | > 10 | – | –
10 | CC(C)(O)CN(C(=O)CNC(=O)c1cc2cc(Cl)ccc2[nH]1)C1CCCC1 | 5.85 | 6.82 | 10 | 30 | –
11 | CC(C)CN(CCO)C(=O)CNC(=O)c1cc2cc(Cl)ccc2[nH]1 | 5.60 | 6.74 | 25 | 25 | –
12 | O=C(NCC(=O)N(CCO)C1CCCCC1)c1cc2cc(Cl)ccc2[nH]1 | 6.15 | 7.00 | > 10 | – | –
13 | CN(C(=O)CNC(=O)c1cc2cc(Cl)ccc2[nH]1)C1CCCCC1 | 5.85 | 6.82 | > 10 | – | –
14 | N#CCN(C(=O)CNC(=O)c1cc2cc(Cl)ccc2[nH]1)C1CCCC1 | 6.17 | 7.52 | 10 | 40 | –
